Rows were chosen to be rich in hits. Some 9.4% of all compounds tested hit in one or more screens of this group.
SKKanGAS inh: SKKanGAS growth inhibition; S. pyogenes SKKanGAS, kanamycin growth, BacTiter-Glo, 6 h; inhibition, % at 7.5 µM; 1.3% of 300,000 active; AID 1662;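 active = mean replicate score, as percent of positive control median, at least 50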;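 also: strain carries kanamycin resistance gene driven by streptokinase promoter and grows in 40 µg/ml kanamycin; loss of luminescence reflects streptokinase promoter inhibition or plain growth inhibition; 0% = median of DMSO wells and 100% = positive control at its reference dose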
L major viab: reduces viability of Leishmania major promastigotes | inhibition, % at 10 µM | 9% of 200,000 active | AID 1063 | resazurin fluorescence viability; in the data active = inhibition above about 50%;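 also: promastigotes grown with compound for 44 hours at 28 °C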
T cruzi repl: T. cruzi replication inhibition. inhibition, % (test concentration not listed). AID 1885. 1.4% of 300,000 active. T. cruzi beta-gal in NIH3T3, luminescence, 90 h;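 active = mean inhibition across valid replicates above about 55%, limit read from the data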;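 also: signal also drops with host cell toxicity which is not excluded here; 0% = plate median of DMSO wells and 100% = zero luminescence signal; higher percent means less beta-gal luminescence so fewer parasites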
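compound dosing = single 50 nL compound addition per well in DMSO | material = NIH/3T3 host cells with β-galactosidase reporter T. cruzi | input = 5,000 host fibroblasts per well | timing = ≥90 h infection period, 3 h prior cell attachment | read-out basis = percent inhibition of parasite-derived β-gal signal | detection = GalScreen β-gal luminescence, detergent lysis, 60 min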
Mdm2-MdmX inh: inhibitors of human Mdm2/MdmX interaction; O15151+Q00987; SaOS-2 split-luciferase Mdm2/MdmX complementation, luminescence; inhibition, % at 8 µM; 3% of 330,000 active; AID 485346;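 active = inhibition of at least 50% at 8 µM in the primary screen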
Beta cell apopt: beta cell apoptosis inhibition; protection from apoptosis, % (no concentration beside the values); INS-1E cytokine-induced death, ATP luminescence, 48 h; percent of positive-control rescue, neutral wells zero; 0.8% of 300,000 active; AID 435005;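 active = Every replicate reaches about 75%, or at least half do and their mean reaches it too, limit read from the data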;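 also: 0% = cytokine-treated negative control wells and 100% = positive control rescue; higher means more ATP so stronger rescue from cytokine killing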
CSC inhib: blocks cancer stem cells. cancer stem cell-like cells viability, luminescence. inhibition, % at 7.5 µM. 1.1% of 300,000 active. AID 2717; in the data active = inhibition above about 75%; tested in HMLE shEcad cells
* hit, by the source's call.

For Cc1ccc(S(=O)(=O)N2[C@@H](c3ccc(Br)cc3)C(C(=O)O)=C[C@H]2C(C)(C)C)cc1 the results were Mdm2-MdmX inh -4, Beta cell apopt 2 and CSC inhib 22.
`COc1ccccc1N1CCN(C(=O)c2ccc(-c3nc4ccccc4s3)o2)CC1` gave Mdm2-MdmX inh 10.
For Cc1cccc2sc(NC(=O)C3CCN(S(=O)(=O)c4cc([N+](=O)[O-])ccc4Cl)CC3)nc12 the results were SKKanGAS inh 28, L major viab 90*, T cruzi repl 68*, Mdm2-MdmX inh 32, Beta cell apopt 9 and CSC inhib 7.
For O=C(N/N=C/c1cc([N+](=O)[O-])ccc1O)c1cccc(N2CCCC2=O)c1 the results were SKKanGAS inh 55*, T cruzi repl -10, Mdm2-MdmX inh 22, Beta cell apopt 1 and CSC inhib -8.
For Oc1cc(NCc2cccnc2)ccc1-c1nc2ccccc2o1 the results were SKKanGAS inh 16, L major viab 99*, T cruzi repl 45, Mdm2-MdmX inh -281, Beta cell apopt 29 and CSC inhib 50.
`COC(=O)[C@@]1(Cc2ccc(F)cc2)[C@H]2c3cc(C(=O)N(C)C)n(CCc4ccccn4)c3C[C@H]2CN1C(=O)c1ccccc1` gave SKKanGAS inh -2, L major viab 91*, T cruzi repl 10, Mdm2-MdmX inh -39, Beta cell apopt -1 and CSC inhib -18.
`Brc1cccc(OCCOCCn2ccnc2)c1` gave SKKanGAS inh 0, L major viab 99*, T cruzi repl 45, Mdm2-MdmX inh 13, Beta cell apopt -6 and CSC inhib -1.
`CCN(CC)S(=O)(=O)c1ccc(N2CCOCC2)c(NC(=O)Cc2ccc(Cl)cc2)c1` gave SKKanGAS inh 4, L major viab 50*, T cruzi repl 0, Mdm2-MdmX inh 6, Beta cell apopt 5 and CSC inhib 64.
COc1ccc2[nH]c(C(O)(Cc3cccnc3)Cc3cccnc3)cc2c1 was read as SKKanGAS inh 1, L major viab 26, T cruzi repl 57*, Mdm2-MdmX inh -15, Beta cell apopt -1 and CSC inhib 3.
For Nc1nc(Nc2cccc(F)c2)nc(NCc2ccco2)c1[N+](=O)[O-] the results were SKKanGAS inh -5, T cruzi repl 25, Mdm2-MdmX inh 38, Beta cell apopt -3 and CSC inhib 37.
`COc1cccc(OC)c1OC(=O)/C=C/c1ccc(C)o1` gave SKKanGAS inh 9, T cruzi repl 1, Mdm2-MdmX inh 21, Beta cell apopt -3 and CSC inhib -2.
Screening C[C@@H](O)[C@H]1C(=O)N2C(C(=O)O)=C(S[C@@H]3CN[C@H](C(=O)N(C)C)C3)[C@H](C)[C@H]12 returned SKKanGAS inh 110*, T cruzi repl 3, Beta cell apopt -4 and CSC inhib -9.
`COc1cc(/C=C/c2cc[n+](C)cc2)ccc1OCC(=O)Nc1ccc(Cl)c(Cl)c1` gave SKKanGAS inh 60*, T cruzi repl 12, Mdm2-MdmX inh 49 and Beta cell apopt 31.
For O=C(CCc1nc2ccccc2c(=O)[nH]1)Nc1nnc(SCc2ccc(Cl)cc2)s1 the results were SKKanGAS inh 6, T cruzi repl 24, Mdm2-MdmX inh 33, Beta cell apopt -1 and CSC inhib -2.
`O=C1C2(CCCC13COC(c1ccc(O)cc1)OC3)COC(c1ccc(O)cc1)OC2` (stereo not given) gave SKKanGAS inh 2, T cruzi repl 12, Mdm2-MdmX inh 13, Beta cell apopt 5 and CSC inhib 2.
Cc1snc(S(=O)(=O)/C(C#N)=N/Nc2ccc(C(F)(F)F)cc2)c1C#N was read as SKKanGAS inh 21, L major viab -5, T cruzi repl -7, Mdm2-MdmX inh 11, Beta cell apopt -2 and CSC inhib 89*.
CCC(Oc1ccccc1)C(=O)OCC(=O)N(CC)c1c(N)n(Cc2ccccc2)c(=O)[nH]c1=O (stereo not given) was read as SKKanGAS inh -5, T cruzi repl 2, Mdm2-MdmX inh 36, Beta cell apopt 2 and CSC inhib -7.
`Cc1ccc(NC(=S)N2CCC(NC(=O)c3ccco3)CC2)cc1C` gave SKKanGAS inh -12, T cruzi repl -17, Mdm2-MdmX inh -8, Beta cell apopt -8 and CSC inhib -12.
`NC(N)=N/N=C/c1cccc(Cl)c1Cl` gave SKKanGAS inh 19, L major viab 100*, T cruzi repl 55*, Mdm2-MdmX inh 20, Beta cell apopt 12 and CSC inhib 1.
For CS(=O)(=O)N(CC(=O)Nc1ccc2c(c1)OCO2)Cc1ccc(Cl)cc1 the results were SKKanGAS inh 0, L major viab 21, T cruzi repl -7, Mdm2-MdmX inh -11, Beta cell apopt 0 and CSC inhib 17.
Screening COc1ccc(-c2cc(-c3ccccc3O)[nH]n2)cc1OC returned SKKanGAS inh -4, L major viab 40, T cruzi repl 6, Mdm2-MdmX inh -195, Beta cell apopt -1 and CSC inhib 11.
For O=C(CNc1ccccc1)NN=C1CCCC1 the results were SKKanGAS inh -6, L major viab -3, T cruzi repl -16, Mdm2-MdmX inh -6 and Beta cell apopt -1.
`Cc1ccc(/C=C2/Sc3ccccc3N(CC(=O)NCCCOC(C)C)C2=O)cc1` gave SKKanGAS inh 10, L major viab 8, T cruzi repl 10, Mdm2-MdmX inh 2, Beta cell apopt 2 and CSC inhib 11.
Cc1ccc(C)c(N(CC(=O)Nc2ccc(-c3nc4ccc(C)cc4s3)cc2)S(C)(=O)=O)c1 was read as SKKanGAS inh 17, L major viab 45, T cruzi repl 65*, Mdm2-MdmX inh 5, Beta cell apopt 1 and CSC inhib 70.
`Cc1ccc(NC2=Nc3ccccc3N3C2=Nc2c(c(C)nn2-c2ccccc2)C3c2ccc(O)c(O)c2)cc1` (stereo not given) gave L major viab 86*.
`COc1cccc(CN2CCN(Cc3cc4ccccc4[nH]3)CC2CCO)c1` (stereo not given) gave SKKanGAS inh -6, T cruzi repl 44, Mdm2-MdmX inh 9, Beta cell apopt 2 and CSC inhib -15.
`O=C1CN(C(=O)c2ccc(Br)o2)C(c2ccc(F)cc2)c2cc(Cl)ccc2N1` (stereo not given) gave SKKanGAS inh 10, L major viab 94*, T cruzi repl 22, Mdm2-MdmX inh 16, Beta cell apopt 1 and CSC inhib 2.
Screening O=C(NNC(=O)c1ccc2[nH]c(=O)c(=O)[nH]c2c1)c1cccc(Br)c1 returned SKKanGAS inh 0, T cruzi repl -13, Mdm2-MdmX inh -5, Beta cell apopt 4 and CSC inhib -4.
Screening CC(OC(=O)C1=COCCO1)C(=O)Nc1cc(S(=O)(=O)N2CCCCC2)ccc1Cl (stereo not given) returned SKKanGAS inh 0, L major viab 9, T cruzi repl 14, Mdm2-MdmX inh -35 and CSC inhib -6.
For CCOc1ccc(N2C(=O)CC(N3CCN(c4ccc(C(=O)c5ccncc5)cc4)CC3)C2=O)cc1 (stereo not given) the results were SKKanGAS inh 1, L major viab 77*, T cruzi repl -6, Mdm2-MdmX inh 14, Beta cell apopt 0 and CSC inhib -6.

From PubChem
